Assay results of several laboratories.
Target: Maternal embryonic leucine zipper kinase (MELK, Homo sapiens, UniProt Q14680)

COc1cc(Nc2ncc(F)c(Nc3ccc4c(n3)NC(=O)C(C)(C)O4)n2)cc(OC)c1OC — inhibition (binding, competition with immobilised ligand; 10 µM): 71%
Cn1cncc1[C@@](O)(COc1ccc(C#N)cc1-c1ccc(OC(F)(F)F)cc1)c1ccc(C#N)cc1 — remaining binding (cell-free assay, competition with immobilised ligand; 1 µM): 79%
Cc1nn(C)cc1-c1nc2c(N3CCN(Cc4ccc(Cl)cc4)CC3)c(Cl)cnc2[nH]1 — remaining binding (binding, competition with immobilised ligand; 1 µM): 100%
N#CC1(c2ccccn2)CCN(Cc2cc(C(=O)O)c(=O)n3ccccc23)CC1 — remaining binding (cell-free assay, competition with immobilised ligand; 1 µM): 55%
Cn1cc(-c2cc(F)cc(N3CCn4c(cc5c4CCCC5)C3=O)c2CO)cc(Nc2ccc(N3CCN(C4COC4)CC3)cn2)c1=O — inhibition (enzyme activity, inhibitor; 0.1 µM): 16%
O=c1[nH]c2ccccc2n1C1CCN(Cc2ccc(-c3[nH]c4cc5ncnc5cc4nc3-c3ccccc3)cc2)CC1 — remaining signal (cell-free assay; 0.5 µM): 110%
COc1ncccc1-c1cnn2ccc(N3CCN(C(=O)OC(C)C)CC3)nc12 — remaining binding (binding, competition with immobilised ligand; 1 µM): 97%
CC(C)(C)c1cc(C=C(C#N)C#N)cc(Br)c1O — remaining activity (enzyme activity, inhibitor; 0.5 µM): 91.6%
Cn1cc(-c2cccc(N3CCc4c(sc5c4CC(C)(C)C5)C3=O)c2CO)cc(Nc2ccncn2)c1=O — inhibition (enzyme activity, inhibitor; 1 µM): 5%
